Measured values collected from several papers.
Protocols differ between the studies behind these lines.
Effect on: cell growth or viability

COc1ccc(F)cc1-c1ccc2nc(-c3ccc(F)cc3)cc(C(=O)Nc3ccccc3)c2c1 — IC50 (MIA PaCa-2; MTT; 48 h): > 50000 nM
COc1cc2c3c(n(CCCNC(C)C)c(=O)c2cc1OC)-c1nc2c(cc1C3=O)OCO2 — IC50 (KMS-27; MTS; 72 h): 206 nM
C=CC(=O)N1CCN(c2nc(=O)n(-c3c(C)ccnc3C(C)C)c3nc(-c4c(O)cccc4F)c(F)cc23)[C@@H](C)C1 — IC50 (MIA PaCa-2; ATP luminescence): 23.5 nM
O=C(Nc1ccccc1)c1cc(-c2ccccc2)nc2ccc(-c3ccccc3)cc12 — IC50 (MIA PaCa-2; MTT; 48 h): > 50000 nM
CCNCCCn1c2c(c3cc(OC)c(OC)cc3c1=O)C(=O)c1cc3c(nc1-2)OCO3 — IC50 (MOLT-4; MTS; 72 h): 13 nM
Nc1ccc(/C=C/C(=O)N2CCc3c(oc4c(-c5ccc(F)cc5)cc(-c5ccc(C(=O)N6CCC(F)(F)CC6)cc5F)cc34)C2)cn1 — IC50 (MIA PaCa-2; CCK-8; 72 h): 2660 nM
C=C(F)C(=O)N1CCN(c2nc(OC[C@@H]3CCCN3C)nc3c2CCN(c2cccc4cccc(Cl)c24)C3)C[C@@H]1CC#N — IC50 (SW837; ATP luminescence): 86.2 nM
CN1CCC(NC(=O)c2ccc(-c3cc(-c4ccsc4)c4oc5c(c4c3)CCN(C(=O)/C=C/c3ccc(N)nc3)C5)nn2)C(F)(F)C1 (stereo not shown) — IC50 (MIA PaCa-2; CCK-8; 72 h): 650 nM
COc1ccc(-c2cc(C(=O)Nc3ccccc3)c3cc(-c4cnc(Cl)c(C)c4)ccc3n2)cc1 — IC50 (MIA PaCa-2; MTT; 48 h): > 50000 nM
COc1cc2c3c(n(CCCN4CCOCC4)c(=O)c2cc1OC)-c1nc2c(cc1C3=O)OCO2 — IC50 (KMS-27; MTS; 72 h): 530 nM
Nc1ccc(/C=C/C(=O)N2CCc3c(oc4c(-c5ccc(F)cc5)cc(-c5ccc(C(=O)N6CCC(F)(F)CC6)nn5)cc34)C2)cn1 — IC50 (MIA PaCa-2; CCK-8; 72 h): 230 nM
COc1ccc(-c2cc(C(=O)Nc3ccccc3)c3cc(-c4ccccc4)ccc3n2)cc1 — IC50 (MIA PaCa-2; MTT; 48 h): 48300 nM
Nc1ccc(/C=C/C(=O)N2CCc3c(oc4c(-c5ccc(F)cc5)cc(-c5cnc(C(=O)N6CCC(F)(F)CC6)nc5)cc34)C2)cn1 — IC50 (MIA PaCa-2; CCK-8; 72 h): 1360 nM
[NH2][Pt]([NH2])([Cl])[Cl] — IC50 (LNCaP; MTT; 72 h): 10200 nM
COc1cc2c3c(n(CCCn4ccnc4)c(=O)c2cc1OC)-c1nc2c(cc1C3=O)OCO2 — IC50 (KMS-27; MTS; 72 h): 238 nM
COc1cccc2c1C(=O)c1c(O)c3c(c(O)c1C2=O)C[C@@](O)(C(=O)CO)C[C@@H]3O[C@H]1C[C@H](N)[C@H](O)[C@H](C)O1 — IC50 (MIA PaCa-2; MTT; 48 h): 25300 nM
COc1cc2c3c(n(CCCNCCO)c(=O)c2cc1OC)-c1nc2c(cc1C3=O)OCO2 — IC50 (KMS-27; MTS; 72 h): 141 nM
COc1ccc(-c2cc(C(=O)Nc3ccccc3)c3cc(-c4cc(Cl)ccc4F)ccc3n2)cc1 — IC50 (MIA PaCa-2; MTT; 48 h): > 50000 nM
Cc1sc2c(c1C)C(c1ccc(Cl)cc1)=N[C@@H](CC(=O)NCCCCCCCCNC(=O)COc1cccc3c1C(=O)N(C1CCC(=O)NC1=O)C3=O)c1nnc(C)n1-2 (stereo partly shown) — IC50 (MOLT-4; ATP luminescence): 23 nM
